# Rows were chosen to be rich in hits. Some 0.83% of all compounds tested hit in one or more screens of this group.
# V1aR counter: agonists of human V1a receptor, primary screen, counter-screen for OXTR agonist project, fluorescence, CHO-V1R cells | Fluo-8 calcium fluorescence, agonist mode; 0% DMSO, 100% 3 nM vasopressin | activation, % at 3 µM | 320,000 tested, 0.25% active | AID 2797, 2010;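 active = activation above the mean activation of all tested compounds plus 3 SD, per screening run, cut at about 20% in these data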;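 also: signal is peak over basal fluorescence ratio across a 100 second FLIPR read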
# zfTRPN1 agonist: zebrafish TRPN1 channel agonists, primary screen, cell-based, HEK293, calcium fluorescence; HEK293 zebrafish TRPN1-YFP, Fluo-8 calcium fluorescence; 100% = response to 87 µM carbachol; 220,000 tested, 0.18% active; activation, % at 3 µM;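 active = activation above its plate's cutoff, the mean activation of test wells on that plate plus 3 SD, cut at about 19% in these data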;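 also: 0% = DMSO alone and 100% = 87 µM carbachol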
#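 Material: zebrafish TRPN1-YFP in HEK293 cells. Doses: one dose of 3 µM, 0.3% DMSO. Incubation: dye 1 h 37 °C plus 30 min RT. Measured by: intracellular calcium fluorescence with Fluo-8.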
# TRPML3 agonist: human TRPML3 channel agonists, primary screen, cell-based, HEK293 TRPML3-YFP, Fluo-8 calcium fluorescence, 3 µM; 220,000 tested, 0.29% active; AID 1448, 2008; activation, % at 3 µM; Mucolipin-3 (Homo sapiens), Q8TDD5; 100% = the carbachol control signal;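 active = activation above its plate's cutoff, the mean activation of the plate's test wells plus 3 SD, cut at about 12% in these data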;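 also: 0% = DMSO only wells and 100% = carbachol wells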
#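 Test system – HEK293 line with stable expression of human TRPML3-YFP channel · Control set – carbachol 87 µM final as high control (100%), DMSO as low control (0%) · Signal – Fluo-8 calcium dye fluorescence, ex 470-495, em 515-575 nm · Incubation – 1-h 37 °C dye load, 5-s basal, 120-s post-compound reads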
# CRFR2-BP ag: agonists of CRF-BP/CRF-R2 complex, primary screen, cell-based, HEK293, calcium dye fluorescence, uHTS. 350,000 tested, 0.46% active. CRF-binding protein / CRF receptor 2 complex (human). AID 588473, 2011. activation, % at 13.2 µM. calcium dye fluorescence (FLIPR); percent of saturating CRF peptide response;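 active = activation of at least 50%, plus an integration ratio under a set limit after plate pattern correction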;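 also: plate controls were neutral control wells without compound for no effect and CRF at EC100 for full effect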
# OXTR potentiator: human OXTR potentiators, primary screen, fluorescence, CHO-OTR cells, Fluo-8 calcium; 320,000 tested, 0.061% active; activation, % at 3 µM; Fluo-8 calcium fluorescence, potentiator mode; 0% = oxytocin EC15, 100% = EC100; Oxytocin receptor (Homo sapiens), P30559; AID 2445, 2010;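 active = activation above that plate's cutoff, the mean activation of tested compounds plus 3 SD, cut at about 6.6% in these data, passing the limit was not always enough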;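 also: 100% uses oxytocin at 75 nM as the full agonist control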
# Target sequence (P30559 whole entry, looked up): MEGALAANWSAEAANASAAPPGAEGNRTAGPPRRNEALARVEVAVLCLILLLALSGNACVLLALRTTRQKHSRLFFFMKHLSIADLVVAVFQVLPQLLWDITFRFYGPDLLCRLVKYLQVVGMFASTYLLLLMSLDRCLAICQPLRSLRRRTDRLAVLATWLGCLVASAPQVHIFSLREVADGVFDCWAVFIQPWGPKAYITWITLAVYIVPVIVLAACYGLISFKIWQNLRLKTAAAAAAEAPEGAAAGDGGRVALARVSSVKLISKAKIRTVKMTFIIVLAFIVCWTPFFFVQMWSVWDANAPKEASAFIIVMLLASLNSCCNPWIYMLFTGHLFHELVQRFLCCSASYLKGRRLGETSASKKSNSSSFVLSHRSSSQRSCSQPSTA
#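 Measured by – Fluo-8 calcium dye fluorescence · Test system – human OTR in CHO cells · Dosing – one concentration, 3.0 µM compound · Controls – EC15 oxytocin alone as 0%, 75 nM oxytocin as 100% · Evaluation – normalized max/min fluorescence ratio, % activation · Timing – 6 min pre-incubation, 100 s read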
# OXTR ag: human OXTR agonists, primary screen, fluorescence, CHO-OTR cells, Fluo-8 calcium. Oxytocin receptor (Homo sapiens), P30559. Fluo-8 calcium fluorescence; normalized: DMSO 0%, oxytocin 100%. activation, % at 3 µM. 320,000 tested, 0.32% active. AID 2435, 2010;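 active = activation above the mean of all tested compounds plus 3 SD, cutoff set per screening run, cut at about 20% in these data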;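 also: peak over basal fluorescence ratio from a 100 s FLIPR kinetic read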
# * = called active by the depositor; nt = not tested or not shown.
SMILES,V1aR counter,zfTRPN1 agonist,TRPML3 agonist,CRFR2-BP ag,OXTR potentiator,OXTR ag
Cc1ccccc1OCCC(=O)Nc1cc(S(=O)(=O)N2CCCCC2)ccc1N1CCN(C)CC1,nt,nt,nt,68*,nt,nt
Cc1ccc(N2C(=O)c3cccc4c(N5CCN(C)CC5)ccc(c34)C2=O)c2cccnc12,6,4,5,89*,-10,14
CCOc1ccc(NS(=O)(=O)c2ccc(C(=O)NCC(c3ccco3)N3CCCC3)cc2)cc1 (configuration not stated),23*,nt,nt,63*,-12,35*
Oc1ccc(C[C@H]2CNC(=S)N2CC2CCCN2C[C@H](Cc2ccccc2)N2C[C@H](Cc3ccc(O)cc3)N(CCc3ccccc3)C2=S)cc1 (some centres not stated),nt,nt,nt,0,nt,nt
CC(C)(C)NC(=O)CN1C(=O)c2cccc3cccc1c23,nt,nt,nt,0,nt,nt
O=C(COC(=O)COc1ccc(Cl)cc1)NC1CCCCCC1,nt,nt,nt,-1,nt,nt
COc1ccc(C(=O)NC(=O)CSc2nc3nc(C)cc(C)n3n2)cc1,1,nt,nt,-1,-4,1
O=C(Cn1nc(C(=O)O)c2ccccc2c1=O)Nc1cc(S(=O)(=O)N2CCCCC2)ccc1Cl,0,nt,nt,1,-7,0
C#CCOCCOCCOCCNc1nc(N2CCN(C(=O)CCCCCCCCCCNC(=O)[C@H](CCCCN)n3cc(CCO)nn3)CC2)nc(N2CCN(C(=O)CCCCCCCCCCNC(=O)[C@H](CCCCN)n3cc(C[C@@H](C)CC)nn3)CC2)n1,25*,nt,nt,146*,-13,6
O=C(Nc1ncc(Cc2ccc(SC(F)F)cc2)s1)c1ccc(OC(F)F)cc1,25*,1,0,68*,-8,23*
COc1ccccc1CCC(=O)OCC(=O)Nc1ccc2[nH]c(=O)[nH]c2c1,0,nt,nt,2,0,0
CCn1nnnc1SCC(=O)Nc1ccc(OC)cc1,0,-2,1,-2,-12,0
Cn1cccc1/C=C1\CC(C(C)(C)C)C/C(=C\c2cccn2C)C1=O (configuration not stated),3,2,1,79*,-10,1
CCOc1ccc(-c2c(C(=O)N/N=C/c3ccc(C)cc3)nnn2-c2nonc2N)cc1,15,2,6,1,9,16
CCOC(=O)Cc1csc(NC(=O)C(C)c2ccc([N+](=O)[O-])cc2)n1 (configuration not stated),26*,22*,16*,29,-21,27*
COCC(=O)N1CCC2CC1c1cc(Cl)ccc12 (configuration not stated),nt,nt,nt,0,nt,nt
CCCCCCCCNC(=O)/C(C#N)=C/c1ccccc1[N+](=O)[O-],0,0,3,62*,-1,-1
CN(CC(=O)NCc1ccccc1)CC(=O)Nc1ccc(Cl)c(C(F)(F)F)c1,21*,nt,nt,2,-10,23*
NC(=Nc1ccccc1)Nc1ccccc1,10,nt,nt,147*,-25,11
C[C@H]1CN([C@@H](C)CO)S(=O)(=O)c2ccc(Br)cc2O[C@@H]1CN(C)C(=O)Cc1ccccc1,nt,nt,nt,-2,nt,nt
CCOC(=O)CN(C(=O)c1snc(C(N)=O)c1N)C(C(=O)NC1CCCCC1)c1ccc(F)cc1 (configuration not stated),-1,nt,nt,-2,-7,-1
COc1ccc(CCn2c(-c3ccccc3)nc3c(c(=O)c4ccccc4n3C)c2=O)cc1,0,0,1,nt,2,0
O=[N+]([O-])c1ccc(Oc2ccc(S(=O)(=O)Nc3ccccc3)cc2)cc1,22*,21*,9,34,-16,31*
COc1cc(/C=C(\C#N)c2nc3ccccc3[nH]2)cc(OC)c1O,29*,22*,7,164*,-10,28*
CCCN1C(=O)/C(=C/c2c(N3CCNC(=O)C3CC(=O)OCC)nc3c(C)cccn3c2=O)SC1=S (configuration not stated),11,28*,12*,191*,-10,11
SMILES,V1aR counter,zfTRPN1 agonist,TRPML3 agonist,CRFR2-BP ag,OXTR potentiator,OXTR ag
CCN1CC=C2C(C#N)=C(N)C(C#N)(C#N)C(CCc3ccccc3)C2C1 (configuration not stated),5,10,6,57*,-11,6
Cc1ccc(-c2noc(CN3CCC(C(N)=O)CC3)n2)cc1,1,1,1,51*,4,1
CCOC(=O)N1CCN(C(=O)C(NC(=O)c2ccc(C(C)(C)C)cc2)C(C)C)CC1 (configuration not stated),-1,nt,nt,1,2,-2
Cc1ccc(CNC(=O)c2cc3c(=O)n4ccccc4nc3n(Cc3ccco3)c2=N)cc1,0,nt,nt,3,-4,-1
O=[N+]([O-])c1ccc(O)c(Nc2ncnc3ccc(Br)cc23)c1,10,1,1,52*,-8,7
Cn1c(=O)c(NC2CCCCC2)c2c3c(cccc31)C(=O)c1ccccc1-2,nt,18,9,380,nt,nt
CN(C)C(=O)C1Cc2ccccc2CN1S(=O)(=O)c1cccs1 (configuration not stated),1,-1,0,-2,3,0
C[C@@H]1CCCCO[C@H](CN(C)C(=O)Cc2ccccc2)[C@H](C)CN([C@@H](C)CO)C(=O)c2cc(NC(=O)Nc3ccc(F)cc3)ccc2O1,nt,nt,nt,4,nt,nt
CCOc1cc(C)c(C(C)C)cc1S(=O)(=O)n1cnc(C)c1,-1,-3,1,104*,-22,-3
CCOC(=O)c1sc(-c2ccc(F)cc2)cc1NC(=O)Nc1ccccc1OC,1,1,1,89*,-4,0
COc1ccc(NS(=O)(=O)c2ccc(C(=O)N3CCC(C)CC3)cc2)cc1,24*,nt,nt,65*,-13,40*
COc1ccc(C(=O)c2sc(Nc3cccc(OC)c3)c(C(=O)Nc3cccc(C)c3C)c2N)cc1,15,6,4,121*,-20,4
COc1cccc(C2CC3(CC(C)(C)NC(=S)N3)Oc3cc(O)ccc32)c1 (configuration not stated),0,0,0,1,-7,-1

# Compound activity: PubChem, several laboratories
